Screening data deposited in PubChem BioAssay by The Scripps Research Institute Molecular Screening Center.
OX1R antag-1 = OX1R (HCRTR1) antagonists, primary screen, fluorescence, CHO/OX1R cells, Fluo-8 calcium, orexin A | 330,000 compounds, 0.43% hits | inhibition, % at 5 µM | Orexin/Hypocretin receptor type 1 (Homo sapiens), O43613 | Fluo-8 calcium fluorescence;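 active = inhibition above its plate's threshold, mean inhibition of all tested compounds on the plate plus 3 SD, cut at about 37% in these data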;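 also: 0% = orexin A challenge wells and 100% = SB-334867-A antagonist wells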
CHO parental Ca = ATP-evoked calcium signal inhibitors, parental CHO, primary screen, counter-screen for OX1R antagonist project, cell-based, fluorescence, Fluo-8 calcium dye; AID 463079, 2010; inhibition, % at 5.6 µM; 330,000 compounds, 0.63% hits; parental CHO-K1, ATP-induced calcium, Fluo-8 fluorescence;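 active = inhibition above that plate's mean sample inhibition plus 3 SD, cut at about 26% in these data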;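 also: 0% = ATP-challenged DMSO wells and 100% = DMSO wells without ATP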
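Assay system: parental CHO cells; Read-out basis: percent inhibition of ATP-evoked calcium rise, normalized to controls; Benchmarks: ATP and no-ATP DMSO wells; Compound dosing: single nominal dose of 5.6 µM per compound; Signal: Fluo-8 calcium dye fluorescence; Also added: ATP as calcium-mobilizing challenge; Repeats: singlicate.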
GPR7 antagonist = GPR7 receptor antagonists, primary screen, cell-based, fluorescence, single concentration. Neuropeptides B/W receptor type 1 (Homo sapiens), P48145. GPR7-expressing cells, fluorescence antagonist assay. inhibition, % at 4.4 µM. 290,000 compounds, 1.1% hits. AID 1861, 2009; in the data active = inhibition above about 16%, passing the limit was not always enough;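 also: cells stimulated with the agonist NPW; 0% = agonist with vehicle and 100% = vehicle without agonist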
Target sequence (P48145 whole entry, looked up): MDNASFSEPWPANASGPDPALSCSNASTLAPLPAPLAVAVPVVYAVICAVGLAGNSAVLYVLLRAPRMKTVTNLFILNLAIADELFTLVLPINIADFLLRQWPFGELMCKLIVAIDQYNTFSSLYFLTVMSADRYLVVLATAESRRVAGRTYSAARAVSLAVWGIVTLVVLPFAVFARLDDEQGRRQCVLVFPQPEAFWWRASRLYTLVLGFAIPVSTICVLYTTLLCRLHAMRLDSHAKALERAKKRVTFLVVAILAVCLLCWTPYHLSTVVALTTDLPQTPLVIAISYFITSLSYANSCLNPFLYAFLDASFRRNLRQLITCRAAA
TAAR1 antag = human TAAR1 antagonists, primary screen, Fluo-8 calcium fluorescence, CHO RD-HGA16 cells; Trace amine-associated receptor 1 (Homo sapiens), Q96RJ0; antagonist; inhibition, % at 3 µM; 360,000 compounds, 1.5% hits; AID 624466, 2012;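 active = inhibition above a per-plate cutoff, the mean inhibition of test compounds on that plate plus 3 SD, cut at about 49% in these data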;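 also: 0% = DMSO plus EC80 beta-PEA response and 100% = DMSO alone without agonist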
Target sequence (Q96RJ0 whole entry, looked up): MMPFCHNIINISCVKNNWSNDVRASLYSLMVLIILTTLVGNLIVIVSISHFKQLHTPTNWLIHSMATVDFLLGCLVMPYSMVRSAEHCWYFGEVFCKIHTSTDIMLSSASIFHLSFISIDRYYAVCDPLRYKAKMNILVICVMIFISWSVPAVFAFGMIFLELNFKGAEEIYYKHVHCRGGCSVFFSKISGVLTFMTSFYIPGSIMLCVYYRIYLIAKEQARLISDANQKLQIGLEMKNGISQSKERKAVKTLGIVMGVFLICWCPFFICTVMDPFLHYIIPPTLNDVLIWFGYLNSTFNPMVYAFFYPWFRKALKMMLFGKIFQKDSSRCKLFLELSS
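Assay system: CHO-derived RD-HGA16 cells stably expressing human TAAR1 plus Gα16. Timing: 140 s kinetic read after compound, 140 s after agonist. Technique: kinetic Fluo-8 calcium fluorescence measurement. Measure: % inhibition of agonist calcium response.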
TAAR1 ag = human TAAR1 agonists, primary screen, Fluo-8 calcium fluorescence, CHO RD-HGA16 cells. Trace amine-associated receptor 1 (Homo sapiens), Q96RJ0. vehicle wells 0%, saturating PEA agonist 100%. activation, % at 3 µM. 360,000 compounds, 0.99% hits. AID 624467, 2012;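 active = activation above the mean activation of all test compounds in the run plus 3 SD, cut at about 38% in these data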
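Test system: RD-HGA16 (CHO) cells co-expressing Gα16 and hTAAR1 | Doses: Single dose, 3 µM | Schedule: 17-24 h seeding, 75 min 37 °C dye, 30 min RT | Evaluation: % activation from peak over basal fluorescence ratio, DMSO-to-PEA scaled | Technique: Kinetic Fluo-8 calcium fluorescence | Benchmarks: Low control DMSO, high control PEA (EC100)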
OX1R antag-2 = antagonists of human orexin 1 receptor (OX1R) | OX1R-expressing cells, FRET antagonist read-out | Orexin/Hypocretin receptor type 1 (Homo sapiens), O43613 | inhibition, % at 6.6 µM | AID 485270, 2010 | 330,000 compounds, 1.8% hits; in the data active = inhibition mostly above about 38%, no sharp cut-off; inactive = mostly below about 40%;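 also: 0% = agonist challenge alone and 100% = reference antagonist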
TAAR1 ag confirm = human TAAR1 agonists, retest of hits, confirmation, Fluo-8 calcium fluorescence, CHO RD-HGA16 cells; shares compounds with TAAR1 ag; activation, % at 3 µM; scaled: DMSO 0%, maximal phenethylamine 100%; AID 651783, 2012; 2,400 compounds, 82% hits;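 active = activation above a cutoff set at the run's mean compound activation plus 3 SD, cut at about 39% in these data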
Ga16 nonsel ag = nonselective calcium mobilization agonists, CHO-Ga16 cells, counter-screen for hTAAR1 agonist project, cell-based, fluorescence, CHO-Ga16 parental line | shares compounds with TAAR1 ag | Fluo-8 calcium fluorescence; normalized to maximal ATP response, DMSO zero | activation, % at 3 µM | 2,400 compounds, 50% hits;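 active = activation above the run cutoff, the mean activation over all tested wells plus 3 SD, cut at about 12% in these data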;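 also: 0% = DMSO wells and 100% = maximal ATP response on the peak over basal ratio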
TAAR1 desens = TAAR1 desensitization by agonist hits, confirmation, counter-screen for TAAR1 agonist project, cell-based, fluorescence, tachyphylaxis | shares compounds with TAAR1 ag | CHO RD-HGA16 hTAAR1, Fluo-8 calcium, beta-PEA response inhibition | inhibition, % at 3 µM | 2,400 compounds, 46% hits | AID 651951, 2012;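 active = inhibition above the run cutoff, the mean inhibition of all test compounds plus 3 SD, cut at about 49% in these data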;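 also: beta-PEA stimulus applied at its EC80; loss of beta-PEA calcium signal after compound pretreatment read as receptor desensitization; 0% = DMSO with beta-PEA at EC80 and 100% = DMSO alone without agonist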
Ga16 antag count = inhibition of ATP-evoked calcium response in CHO-Ga16 cells, counter-screen for TAAR1 agonist project, cell-based, fluorescence; CHO-Ga16 ATP-induced calcium, Fluo-8 fluorescence; 2,400 compounds, 39% hits; inhibition, % at 3 µM; shares compounds with TAAR1 ag;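 active = inhibition above the plate's mean compound inhibition plus 3 SD, computed per plate, cut at about 22% in these data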;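 also: 0% = EC80 ATP with DMSO and 100% = DMSO wells without ATP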
* marks the source's active call; other numbers are inactive results; . = no result shown. Only some compounds are listed: those with a hit (about 4.6% of all), similar ones and a draw of the others.

SMILES	OX1R antag-1	CHO parental Ca	GPR7 antagonist	TAAR1 antag	TAAR1 ag	OX1R antag-2	TAAR1 ag confirm	Ga16 nonsel ag	TAAR1 desens	Ga16 antag count
O=C(Nc1ccccc1)N1CCCN(Cc2ccccc2F)C1	-20	-9	-2	-12	2	3	.	.	.	.
CC(CCc1ccccc1)NC(=O)Cc1ccccc1 (centres undefined)	-15	-11	-8	-1	11	10	.	.	.	.
COc1ccc(C(=O)N2CCN(C)C(=O)[C@@H]2C)cc1OC1CCN(C(C)C)CC1	-7	-3	3	-15	1	13	.	.	.	.
O=C(NNC(=S)NC(=O)c1ccccc1Cl)c1cccc([N+](=O)[O-])c1	11	0	-7	34	92*	6	57*	43*	22	22*
COc1ccccc1CCn1cnc(-c2ccccc2OC)c1C(C)C	.	.	.	29	52*	.	79*	7	60*	14
c1ccc(Cn2c(CN3CCCC3)nc3ccccc32)cc1	-10	-9	-1	1	8	15	.	.	.	.
O=C(NCC1CC1)c1ccc(Nc2nc3ccc(Br)cc3[nH]2)cc1	-26	-28	3	93*	49*	17	45*	2	67*	18
S=C(NCCc1ccccc1)Nc1c(Cl)cccc1Cl	-36	-23	-5	36	68*	17	78*	0	80*	9
COc1cc(OC)cc(-c2c(Sc3ccccc3)c3cc(-c4cnc(N5CCOCC5)nc4)ccc3n2C)c1	.	.	.	0	1	.	.	.	.	.
CCOC(=O)C(C(=O)OCC)c1cc(Br)c2noc3c2c1C(=O)c1ccccc1-3	43	39*	6	73*	59*	51	66*	62*	87*	85*
O=C(CCC(=O)N/N=C/c1ccccc1O)NCc1ccccc1	-15	-5	-10	20	42*	20	57*	0	35	4
CCc1nnc(NC(=O)CCC(=O)NCCc2ccccc2)s1	-7	-4	2	-9	49*	7	16	0	-2	7
CC(=NCCc1ccccc1)C1=C(O)CSC1=O	-23	-12	-10	75*	93*	39	84*	0	56*	6
CC(C)=N/N=C(\N)SCc1ccccc1	-18	-27	-5	.	.	9	.	2	.	2
CN1/C(=C\C=C2/SC(=S)NC2=O)C(C)(C)c2ccccc21	99*	95*	20	109*	289*	20	70*	85*	85*	86*
CC(C)c1ccc(OCC(=O)NNC(=S)NC(=O)c2ccco2)c(Br)c1	10	-2	-12	7	44*	-4	81*	59*	70*	51*
CCC(=O)n1nc(-c2ccc(Cl)cc2)nc1SC	0	-3	4	-28	44*	18	44*	1	5	-11
Cc1ccc(S(=O)(=O)N2CCN(C(=O)CN3C(=O)CNC3=O)CC2)cc1	-13	-15	.	7	4	3	.	.	.	.
CC12CCC(=O)N1C(C(=O)Nc1nc(-c3ccc(F)cc3)cs1)CS2 (centres undefined)	-22	-10	.	35	14	12	.	.	.	.
Cc1cccn2c(CNCC3OCCc4ccccc43)c(C(=O)N3CCCCC3)nc12 (centres undefined)	-37	-22	-21	45	69*	7	74*	6	61*	19
CNc1nc(N)c([N+](=O)[O-])c(Nc2ccccc2OC)n1	-56	-48	-29	-8	56*	44*	80*	13*	21	4
COc1cccc(N=C(N)N)c1	12	5	-17	53*	67*	18	83*	2	75*	5
CCOc1ccc(CC(=NCCc2ccccc2)C2=C(O)CC(C)(C)CC2=O)cc1OCC	-27	-13	-11	87*	81*	-6	88*	3	79*	10
CCN(CC)C(=O)CSc1nnc(COc2ccc(OC)cc2)n1N	-14	12	-6	-11	0	15	.	.	.	.
CC1=C(C)CS(=O)N(c2ccc(S(N)(=O)=O)cc2)C1 (centres undefined)	4	-8	1	5	34	19	.	.	.	.
SMILES	OX1R antag-1	CHO parental Ca	GPR7 antagonist	TAAR1 antag	TAAR1 ag	OX1R antag-2	TAAR1 ag confirm	Ga16 nonsel ag	TAAR1 desens	Ga16 antag count
NC(c1ccccc1)c1csc(NC(=O)Nc2cccc(Cl)c2)n1 (centres undefined)	.	.	.	29	64*	.	74*	22*	57*	36*
Cc1cccc(-n2ncc3c(=O)[nH]c(SCC(=O)N4CC(=O)Nc5ccccc54)nc32)c1	2	1	.	-10	12	-4	.	.	.	.
Cn1c(N/N=C/c2cccs2)cc(=O)n(C)c1=O	-7	2	5	-1	45*	15	62*	2	14	6
COC(=O)CCCn1c(C)cc(C(=O)CCl)c1C	1	-1	8	12	0	23	.	.	.	.
COc1ccc(NC(=O)COc2ccc(Br)cc2)c(OC)c1	-16	1	-4	67*	68*	9	43*	13*	29	-3
Cc1cccc(C(CC(=O)NCCc2ccccc2)c2ccccc2)c1O (centres undefined)	14	-19	4	30	66*	19	92*	3	61*	4
Cc1ccccc1OCC(=O)NNC(=S)NC(=O)c1ccco1	7	-5	-9	14	65*	4	29	23*	12	20
